{"data": "Published values collected from several papers", "target": "Procathepsin L (CTSL, Homo sapiens, UniProt P07711)", "effect on": "enzyme activity", "action": "inhibitor", "note": "Lines come from different studies, so protocols differ."}
{"Compound": "COc1cccc2[nH]c(C(=O)N[C@@H](CC(C)C)C(=O)N[C@@H](C[C@@H]3CCNC3=O)C(=O)CO)cc12", "quantity": "IC50", "value": "146 nM"}
{"Compound": "O=C(Cn1nnc2ccccc21)Nc1ccccc1N1CCc2sccc2C1", "technique": "FRET", "quantity": "IC50", "value": "9960 nM"}
{"Compound": "CC[C@H]1NC(=O)[C@@H]2CSC(=N2)[C@@H](Cc2ccccc2)N(C)C(=O)[C@@H]2CCCN2C(=O)[C@H](C(C)C)N(C)C(=O)[C@H](Cc2ccccc2)OC(=O)[C@H](C)[C@@H](C)NC(=O)[C@@H]([C@@H](C)O)NC(=O)[C@@H](CC(C)C)N(C)C(=O)[C@@H]2CSC1=N2", "quantity": "IC50", "value": "14000 nM"}
{"Compound": "CC[C@H](NC(=O)OCc1ccccc1)C(=O)N[C@H](C(=O)N[C@@H](CC(C)C)C(=O)N(C)N(C#N)CCC(N)=O)C(C)(C)C", "quantity": "Ki", "value": "22.2 nM"}
{"Compound": "CC(C)(C)OC(=O)Nc1cccn([C@@H](CC2CC2)C(=O)N[C@@H](C[C@@H]2CCNC2=O)C(=O)C(=O)NCc2ccccc2)c1=O", "quantity": "IC50", "value": "291 nM"}
{"Compound": "COC(=O)c1c(C)[nH]c(C(=O)COn2nnc3ccc(S(=O)(=O)N(C)C)cc32)c1C", "technique": "FRET", "quantity": "IC50", "value": "> 100000 nM"}
{"Compound": "CN(C(=O)[C@H](Cc1ccccc1)NC(=O)[C@@H](NC(=O)OCc1ccccc1)C(C)(C)C)N(C#N)CCC(N)=O", "quantity": "Ki", "value": "52.9 nM"}
{"Compound": "COc1cc(Nc2ncc(F)c(Nc3ccc4c(n3)NC(=O)C(C)(C)O4)n2)cc(OC)c1OC", "quantity": "IC50", "value": "6310 nM"}
{"Compound": "CC(C)C[C@H](NC(=O)[C@H]1O[C@@H]1C(=O)O)C(=O)NCCCCN=C(N)N", "quantity": "IC50", "value": "33 nM"}
